The series is described as follows: Toxicity liver stage against HepG2, at 10uM. Format: cell-based. More on the design: test concentration 10 uM, cell line HepG2-A16-CD81EGFP. The settings on record: human, HepG2-A16-CD81EGFP cells; read-out: INHIBITION
The method in brief: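 Uninfected HepG2-A16-CD81EGFP cells, 3 × 10^3 per well, 1536-well, plated on prespotted compound at 10 μM final, parasite-free screening media added to match infected plates; puromycin 10 μM positive, DMSO 0.5% negative; run in parallel with 48 h PbLuc assay at 37 °C, 5% CO2; viability by CellTiter-Glo luminescence, normalized to controls.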
As for `CSc1cccc(CN2CCC(CCC(=O)NC3CC3)CC2)c1`, the cytotoxicity at 10 µM was 1.28%.
Turning to `CN(C)CCO[C@@H]1CC[C@H]2[C@H]1OCCN2C(=O)c1ccccc1F`, the cytotoxicity at 10 µM is 2.25%.
`CNC(=O)C1(c2cnccn2)CCCN1C(=O)Cc1ccsc1` (stereo not given): the cytotoxicity at 10 µM is 4.12%.
With `CN(C(=O)c1ccn(C)n1)[C@@H]1CCC[C@@H](Oc2ccccc2)[C@@H]1O` the figure was -10.3%; with `O=C(c1ccno1)N1CCCC(c2ncncc2-c2ccncc2)C1` (stereo not given), -19.9%; with `O=C(c1ccncc1)N1CCCC(c2cc(C(F)F)n3ncnc3n2)C1` (stereo not given), -4.45%.
On to `Cn1ccnc1CN1CCOC(C)(C(=O)N2CCOCC2)C1` (stereo not given), for which the cytotoxicity at 10 µM was 1.27%.
Turning to `Oc1nc(N2CCOCC2)nc2c1CCN(Cc1ccccc1)CC2`, the cytotoxicity at 10 µM is -4.03%.
Take `CCc1nc2ccccc2c(=O)n1CC1(O)CCN(C(=O)C(C)C)CC1`: the cytotoxicity at 10 µM is -24.3%.
Take `CC(C)N1CCC(Cc2cncc(-c3cc(F)ccc3C(=O)O)n2)C1` (stereo not given): the cytotoxicity at 10 µM is -6.88%.
Regarding `COc1cc(CN2C[C@H](OC)[C@]3(CCCO3)C2)ccc1F`, the cytotoxicity at 10 µM was -7.61%.
In the case of `CCc1oc(C(=O)N2CCCC(c3nnn[nH]3)C2)cc1C` (stereo not given), the cytotoxicity at 10 µM worked out at 9.09%.
In the case of `Cc1cc(C)c(NC(=O)Nc2cnn(CC(O)CN(C)C)c2)c(C)c1` (stereo not given), the cytotoxicity at 10 µM is 12.5%.
As to `CS(=O)(=O)CCNC(=O)Nc1ccc(Cl)cc1-n1cccc1`, the cytotoxicity at 10 µM is 48.2%.
For `Cc1cc(OCCC(=O)NCc2ccc(F)cc2)nnc1C`, the cytotoxicity at 10 µM came out at 4.4%.
For the compound `Cn1ncc2c(=O)[nH]c(N3CCCC3c3cccs3)nc21` (stereo not given), the cytotoxicity at 10 µM is -0.53%.
As to `CC(Nc1ccc2c(c1)CCC2)c1nc(C2CC2)no1` (stereo not given), the cytotoxicity at 10 µM was found to be 7.92%.
The value for `CC(C)(C)OC(=O)N1CCC(C(=O)NC2CCS(=O)(=O)C2)CC1` (stereo not given) was -6.81%.
Turning to `CN(C)c1ccc(C(=O)N(Cc2ccncc2)CC2CCCO2)nn1` (stereo not given), the cytotoxicity at 10 µM is 14.2%.
Take `Cc1nc(CNCC2CCCN(C(=O)OC(C)(C)C)C2)cs1` (stereo not given): the cytotoxicity at 10 µM is -18.2%.
As for `NC(=O)NC(=O)CN1CCN(CC2CC2)c2ccccc21`, the cytotoxicity at 10 µM turned out to be 11.7%.
On to `CCCC(NC(=O)c1cscc1C)c1nnn[nH]1` (stereo not given), for which the cytotoxicity at 10 µM came out at 19.5%.
On to `CSc1ccc(CNCCS(=O)(=O)N2CCOCC2)cc1`, for which the cytotoxicity at 10 µM worked out at 4.83%.
As to `Cn1cc(CC(=O)N2CCOC(c3nc(C(C)(C)C)n[nH]3)C2)cn1` (stereo not given), the cytotoxicity at 10 µM came to 2.4%.
With `Cc1ccc(OC2CCN(S(=O)(=O)N(C)C)CC2)nc1` the figure was 7.68%; with `CN1CC(C(=O)N2CCC(Oc3ccccc3Cl)CC2)CC1=O` (stereo not given), 9.99%.
On to `CCn1ncc2c1CCCC2NCc1cscn1` (stereo not given), for which the cytotoxicity at 10 µM is -2.42%.
`Cc1nc(CN2CCN(C(C)C(=O)NC3CCCC3)CC2)cs1` (stereo not given): the cytotoxicity at 10 µM was -3.9%.
Consider `CCOCc1ccc(CNc2nc(OC)ncc2Cl)cc1`, for which the cytotoxicity at 10 µM was 13.2%.
As to `COc1ccc(-c2ccc(C(=O)NCCCC(N)=O)c(F)c2)c(F)c1`, the cytotoxicity at 10 µM is 0.393%.
In the case of `CSCc1cc(F)ccc1CNCc1cccnc1`, the cytotoxicity at 10 µM is -9.84%.
As to `CCN(CC)S(=O)(=O)CCNC(=O)N(C)C(C)c1ccccn1` (stereo not given), the cytotoxicity at 10 µM turned out to be 10.6%.
The value for `N#CCSCCCN1CCCC(C(=O)N2CCCCCC2)C1` (stereo not given) was 4.01%; that for `CCOC[C@@H]1CCC[C@]12CN(S(=O)(=O)c1cn(C)cn1)CCO2` was 5.7%; that for `O=C(NCC1CC1)[C@H]1C[C@H]2OCC[C@H]2N(Cc2ccoc2)C1` was -3.01%.
With `COCC1CN(C(=O)c2ccoc2C)Cc2nccn2C1` (stereo not given) the figure was 6.1%; with `C[C@@H]1CN(C(=O)c2ccsc2)C[C@]12CCN(c1ccsc1)C2=O`, 1.88%.
For `COc1ccc2c(c1)OCC(Cc1cc(C(=O)N3CCCC3)ccn1)C2` (stereo not given), the cytotoxicity at 10 µM was -0.675%.
In the case of `CCNC(=O)[C@@H]1C[C@H](N)CN1Cc1ccc2cccc(Cl)c2n1`, the cytotoxicity at 10 µM was determined as 5.91%.
On to `O=S(=O)(NCCn1cc(C2CCCNC2)nn1)c1ccc(Cl)cc1` (stereo not given), for which the cytotoxicity at 10 µM is -17.1%.
As for `CCc1cc(N2CCC(N[C@@H]3CS(=O)(=O)C[C@H]3O)CC2)nc(N(C)C)n1`, the cytotoxicity at 10 µM was -0.157%.
Regarding `CC(C)C1CN(Cc2nccn2C(C)C)CCC(=O)N1CC1CC1` (stereo not given), the cytotoxicity at 10 µM is -11%.
As to `O=C(NCc1nncn1C1CCCCC1)C1COc2ccccc2O1` (stereo not given), the cytotoxicity at 10 µM was determined as 2.83%.
As for `O=C(c1ccc2cccc(F)c2n1)N1CCN(CCn2cncn2)CC1`, the cytotoxicity at 10 µM came to 7.02%.
As to `O=C(O)[C@@H]1CN(C(=O)CCc2ccccn2)C[C@H]1c1ccccc1`, the cytotoxicity at 10 µM is 7.96%.
For `O=C(NCCN1CCCC(CO)C1)c1ccc2scnc2c1` (stereo not given), the cytotoxicity at 10 µM was 8.61%.
As to `Cc1nc(CNCc2ccc(OC34CCCN(CC3)C4)cc2)n[nH]1` (stereo not given), the cytotoxicity at 10 µM was 1.01%.
On to `CC(C)(C)C(=O)NCCC1CN(Cc2ccccc2F)CCO1` (stereo not given), for which the cytotoxicity at 10 µM was -2.05%.
The value for `CNc1ncc(CN(C)Cc2cc(O)c3cc(C)cc(C)c3n2)cn1` was -13.9%; that for `Fc1ccc(CCN2CCC(c3nnc(-c4cccnc4)o3)CC2)cc1` was 6.59%; that for `OC1CCCN(Cc2c(-c3ccco3)[nH]c3ncccc23)C1` (stereo not given) was -5.87%.
With `Cc1ncsc1-c1nnc(C2CCN(Cc3ccc(F)cc3)CC2)o1` the figure was 3.52%; with `COc1cccc(N2CCN(C(=O)CN(C)c3cnccn3)CC2)c1`, -15.2%.
`CC(=O)NC1CCCN(Cc2csc(-c3ncccn3)n2)C1` (stereo not given): the cytotoxicity at 10 µM was -13.1%.
As to `CN1CCN(c2cc(CNC(=O)c3cnccn3)ccn2)CC1`, the cytotoxicity at 10 µM is -8.92%.
With `Cc1cc(CN2CCCC(Cn3cncn3)C2)on1` (stereo not given), the cytotoxicity at 10 µM is -25.2%.
Regarding `Cc1n[nH]c(C2CN(CCc3cccs3)CCO2)n1` (stereo not given), the cytotoxicity at 10 µM was -15.8%.
With `CCCc1n[nH]c(C2CN(C(=O)c3ccnc(C4CC4)n3)CCO2)n1` (stereo not given), the cytotoxicity at 10 µM is -7.49%.
The value for `Cc1nn(C)c(C)c1C1CCCN1C(=O)c1cnc2n[nH]c(C)c2c1` (stereo not given) was -8.38%.
As to `CCc1nc(C2CCCN2C(=O)CCNS(C)(=O)=O)no1` (stereo not given), the cytotoxicity at 10 µM was -1.77%.
For `CC(NC(=O)CCc1cccs1)c1nnc2n1CCC2` (stereo not given), the cytotoxicity at 10 µM was -4.22%.
For the compound `Cc1ccc(N2CCCN(C(=O)CC3CCCO3)CC2)nn1` (stereo not given), the cytotoxicity at 10 µM is -3.68%.
The value for `CNC(=O)[C@@H](c1ccccc1OC)N1CCC[C@H]1C(=O)NC1CC1` was -4.39%; that for `CC(C)Nc1nc(N2CCCC2)nc2c1CCN(S(C)(=O)=O)CC2` was 6.43%.
With `Cc1cccc(CN2CCO[C@@H]3CC(COc4ccccn4)C[C@H]32)n1` (stereo not given in full) the figure was -3.31%; with `Cc1ccc(N2C[C@@H]3OCCN(CC4CC4)[C@@H]3C2)nn1`, 3.59%; with `Cn1ncc2c1CCCC2NCc1ccc(Br)s1` (stereo not given), -4.41%.
In the case of `Cc1ccc(C(=O)N2C[C@@H](OCc3cccnc3)[C@H]3OCCC[C@@H]32)o1`, the cytotoxicity at 10 µM was -2.52%.
Turning to `Cc1oncc1C(=O)NCc1cc(=O)n2c(n1)CN(C(C)C)CCC2`, the cytotoxicity at 10 µM is 2.45%.
In the case of `O=C(NC1CCC(O)CC1)c1ccc2nc(-c3ccc(F)cc3)cn2c1` (stereo not given), the cytotoxicity at 10 µM came to 1.31%.

Values taken from ChEMBL document CHEMBL4513216, “Probing the Open Global Health Chemical Diversity Library for Multistage-Active Starting Points for Next-Generation Antimalarials” (ACS Infect Dis, 2020).
